MC4R antagonist = blocks human MC4R cAMP signaling; P32245; MC4R-expressing cells, MTII-stimulated cAMP, LANCE TR-FRET; inhibition, % at 6.5 µM; hit rate 0.48% among 360,000;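 active means inhibition above its plate's cutoff, the mean of tested wells on that plate plus 3 SD, cut at about 29% in these data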
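System: U2OS-MC4R stable cell line; Technique: Eu-cAMP/anti-cAMP TR-FRET, emission 671 nm; Repeats: single well per compound; Also added: Melanotan II; Dosing: one concentration, 6.5 µM nominal; Schedule: 30-min compound, 1-h challenge, 1-h detection, room temperature.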
NTR1 ag = activates human neurotensin receptor 1; NTR1-U2OS beta-arrestin-GFP spot imaging, agonist mode; hit rate 0.17% among 330,000; P30989; activation, % at 20 µM;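 active means activation at or above 40% of the spot to cytoplasm intensity ratio, with at least 20 cells analyzed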
m5-HT2A agonist = mouse HTR2A agonism via beta-arrestin recruitment; AID 624169; hit rate 0.66% among 360,000; P35363; CHO-K1 mHTR2A beta-arrestin complementation, luminescence; percent of 30 µM serotonin response; activation, % at 7.6 µM;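 active means activation above a run cutoff, the mean activation of all tested compounds plus 3 SD, cut at about 14% in these data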
Target sequence (P35363 whole entry, looked up): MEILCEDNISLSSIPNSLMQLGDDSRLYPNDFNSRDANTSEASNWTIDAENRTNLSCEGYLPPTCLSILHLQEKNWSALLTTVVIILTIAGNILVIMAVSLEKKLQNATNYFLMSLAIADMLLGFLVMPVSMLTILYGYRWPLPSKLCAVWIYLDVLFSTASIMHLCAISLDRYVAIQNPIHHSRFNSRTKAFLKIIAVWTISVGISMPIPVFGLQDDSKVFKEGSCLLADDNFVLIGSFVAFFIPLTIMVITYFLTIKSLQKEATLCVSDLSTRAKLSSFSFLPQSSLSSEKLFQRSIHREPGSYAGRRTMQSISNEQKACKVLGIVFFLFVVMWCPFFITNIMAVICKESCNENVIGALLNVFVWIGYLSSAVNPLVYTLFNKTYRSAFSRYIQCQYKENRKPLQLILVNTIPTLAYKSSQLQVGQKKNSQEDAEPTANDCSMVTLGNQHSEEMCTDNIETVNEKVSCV
Hep lipid drop = hepatic lipid droplet formation modulation | AML12 mouse hepatocytes, oleate lipid droplets, BODIPY imaging | inhibition, % at 6.5 µM | hit rate 0.4% among 240,000 | AID 1656;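 active means lipid droplet intensity inhibited by at least 50%, with more than 500 cells counted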
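material = mouse AML12 hepatocyte cell line, fixed after treatment | also added = 100 µM oleic acid challenge | doses = compound at 6.5 µM only | schedule = overnight exposure | technique = Image-based BODIPY and DAPI two-channel analysis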
PREPL inhibitor = inhibits the human prolyl oligopeptidase-like enzyme. recombinant PREPL, fluorescence polarization activity-based probe. inhibition, % at 5.96 µM. hit rate 0.68% among 320,000. AID 2751; in the data active means inhibition above about 43%
MC4R barr agon = human MC4R agonism via beta-arrestin. P32245. U2OS MC4R beta-arrestin complementation, luminescence; percent of melanotan II response, DMSO zero. activation, % at 8.9 µM. hit rate 0.98% among 360,000. AID 540308;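 active means activation above a per-plate cutoff, the mean activation of sample wells on that plate plus 3 SD, cut at about 8% in these data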
MC4R barr ag = human MC4R beta-arrestin agonism confirmation. shares compounds with MC4R barr agon. U2OS MC4R beta-arrestin recruitment, luminescence; scaled DMSO 0%, Melanotan II 100%. activation, % at 8.9 µM. hit rate 31% among 2,400. AID 602192;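 active means mean activation across replicates above the hit cutoff set in the earlier primary screen, cut at about 8% in these data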
MOR DOR agonist = activates mu-delta opioid heterodimer, MC4R agonist counter-screen | shares compounds with MC4R barr agon | U2OS PathHunter beta-arrestin, beta-gal luminescence; percent of deltorphin B response, DMSO zero | activation, % at 9.2 µM | hit rate 5.8% among 2,400 | AID 602194;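 active means mean activation across replicates exceeds the hit threshold derived in the earlier primary screen, cut at about 18% in these data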
Numbers stand for hits; n = inactive; x = not tested or not shown. Hits are enriched below; roughly 2.7% of the tested compounds scored in any of these assays.

SMILES | MC4R antagonist | NTR1 ag | m5-HT2A agonist | Hep lipid drop | PREPL inhibitor | MC4R barr agon | MC4R barr ag | MOR DOR agonist
O=C(CCCOc1ccc(Cl)cc1Cl)Nc1ncccn1 | n | n | n | n | n | n | x | x
Cn1c2ccccc2c2cnn(CC(=O)Nc3cccc(F)c3)c(=O)c21 | n | n | n | n | n | 9.7 | n | n
O=C(CCc1ccccc1)NC(NC(=S)Nc1ccc(Br)cc1)C(Cl)(Cl)Cl (stereo unspecified) | n | n | n | n | n | 13 | n | n
CCc1nnc(NS(=O)(=O)c2ccc(NS(=O)(=O)c3ccc(NC(C)=O)cc3)cc2)s1 | x | x | x | n | x | x | x | x
O=C(CC(=O)Nc1ccc(Cl)cc1Cl)Nc1ccc(Cl)cc1Cl | n | n | n | n | n | 11 | n | n
COc1c(F)c(F)c(C(=O)Nc2ccc(N3CCN(Cc4ccccc4)CC3)cc2)c(F)c1F | n | n | n | n | n | 11.2 | n | n
O=[N+]([O-])c1ccc(Sc2cccc3cccnc23)c([N+](=O)[O-])c1 | n | n | n | n | n | n | x | x
Clc1ccc(Cn2cc(/C=N/n3cnnc3)c3ccccc32)c(Cl)c1 | n | n | n | n | n | 16.1 | 11.2 | n
Cc1cc(C)nc(N2CCC(C(=O)Nc3cccc(C(F)(F)F)c3)CC2)n1 | n | n | n | n | n | 14 | n | n
CC(C)[C@H](NC(=O)Cc1ccccc1)C(=O)OCc1cc(=O)n2c(n1)sc1ccccc12 | n | n | n | n | n | 14.1 | n | n
O=C1C=C(c2ccccc2)C[C@H](c2cccs2)[C@H]1n1nnc([N+](=O)[O-])n1 | n | n | n | n | n | n | x | x
CC(=O)Nc1cc(-c2cccc(F)c2)cn2c(-c3ccc(F)cc3)cnc12 | n | x | n | x | x | 39.8 | 63.6 | n
COc1ccc(Nc2nnc(SC(C(=O)Nc3cc(C)ccc3C)c3ccccc3)s2)cc1 (stereo unspecified) | n | n | n | n | n | n | x | x
CCOc1ccc2nc(SCC(=O)NC3CCCc4ccccc43)sc2c1 (stereo unspecified) | n | n | n | n | n | 31 | n | n
COc1ccc(NC(=O)c2cc3c(Cl)nc4ccccc4c3s2)cc1OC | n | n | n | n | n | 11 | n | n
COc1ccc(/C=N/Nc2ncccc2[N+](=O)[O-])c(OC)c1 | n | n | n | n | n | n | x | x
COCCNC(=O)c1cccc2c(-c3cccc(C(N)=O)c3)coc12 | n | x | n | x | x | n | x | x
CCOc1ccc(C(=O)Nc2ccc(NC(=O)c3ccco3)c(Cl)c2)cc1Cl | n | n | n | n | n | 35.6 | n | 18.6
O=C(COC(=O)c1ccccc1Nc1ccccc1)NCc1ccccc1 | n | n | n | n | n | 25 | n | n
CC(C)(C)NC(=O)CN(C(=O)C(=O)Nc1ccc2c(c1)OCCO2)C1CCCC1 | n | n | n | n | n | n | x | x
COc1ccc(C(=O)N2CCN(C3CCCCC3)CC2)cc1OC | n | n | n | n | n | n | x | x
COc1ccc(CCn2c(C)cc(C(=O)COC(=O)c3ccc(O)cc3O)c2C)cc1 | n | x | n | x | x | 24.7 | 9.3 | n
O=c1[nH]c(CN(CCc2ccccc2)S(=O)(=O)c2ccc(Cl)cc2)nc2ccccc12 | n | n | n | n | n | 22.7 | n | n
C=C1C2(C(=O)Nc3ccc(SC(F)F)cc3)CCC(C2)C1(C)C (stereo unspecified) | n | n | n | n | n | 16.6 | n | n
CCn1c(C)nc2cc(C(=O)N/N=C/c3ccccc3)ccc21 | n | n | n | n | n | n | x | x
SMILES | MC4R antagonist | NTR1 ag | m5-HT2A agonist | Hep lipid drop | PREPL inhibitor | MC4R barr agon | MC4R barr ag | MOR DOR agonist
C=CCOc1ccc(/C=C/C(=O)OCc2csc(CC(=O)Nc3ccccc3C)n2)cc1 | n | n | n | x | n | 15 | 8.7 | n
O=C(NC(=Nc1nc2ccccc2o1)NC(=O)c1ccccc1)c1ccccc1 | n | n | n | n | n | n | x | x
CCOC(=O)C(=Cc1ccc(OCc2ccc([N+](=O)[O-])cc2)c(OC)c1)C(=O)OCC | n | n | n | n | n | n | x | x
COc1ccc(CC(=O)N(Cc2ccccc2)c2cccc(C)c2)cc1OC | n | n | n | n | n | n | x | x
N#C/C(=C/c1ccc(N2CCCCC2)o1)C(=O)Nc1ccc(Cl)cc1 | n | n | n | n | n | 10.5 | n | n
COCCN(C(=O)CCC(=O)Nc1cc(C)on1)C(C(=O)NC(C)(C)C)c1ccc(OC)cc1 (stereo unspecified) | n | n | n | n | n | n | x | x
O=C1N[C@@H](Cc2c[nH]c3ccccc23)COC(=O)[C@H](Cc2ccc(F)cc2)C/C=C\C[C@@H]1CC(=O)N(CCO)Cc1ccccc1 | n | n | n | x | n | n | x | x
CCN(CC)S(=O)(=O)c1cccc(-c2nnc(SCc3nc4ccccc4s3)o2)c1 | n | n | n | n | n | n | x | x
COc1cc2c(-c3ccccc3)c(C)oc2cc1/C=N/NC(N)=S | n | n | n | x | n | 16 | 8.7 | n
O=C(NCc1ccc(C(F)(F)F)cc1)c1ccc(-c2cccnc2)c2ccoc12 | n | x | n | x | x | n | x | x
CSc1ccccc1NC(=O)c1cc(-c2cccs2)on1 | n | n | n | x | n | 9.8 | n | n
COCCNC(=S)N/N=C/c1ccc(-c2ccc([N+](=O)[O-])cc2)o1 | n | n | n | n | n | 11 | n | n
COc1ccccc1NC(=S)NC(=O)c1ccc(-c2ccc(Cl)cc2)o1 | n | n | n | x | n | 20 | n | n
O=c1[nH]c(=S)[nH]nc1Cc1ccc(Cl)c(Cl)c1 | n | n | n | n | n | n | x | x
O=C(O)CSc1ncnc2sc(-c3ccccc3)cc12 | n | n | n | n | n | n | x | x
CC(OC(=O)c1cc2sccc2n1C)C(=O)NCc1cccs1 (stereo unspecified) | n | n | n | x | n | n | x | x
CC1CCC(NC(=O)CCNC(=O)c2ccccc2)CC1 (stereo unspecified) | n | n | n | n | n | n | x | x
Cc1ccc(C2(c3ccccc3)NC(=O)N(CC(=O)NCc3ccco3)C2=O)cc1C (stereo unspecified) | n | n | n | x | n | n | x | x
COc1ccc(/C(C)=N/NC(=O)CNC(=O)c2ccncc2)c(OC)c1 | n | n | n | n | n | n | x | x
C=CC[C@@H](CC(=O)N[C@@H](CO)Cc1ccccc1)C(=O)N[C@@H](COC(=O)[C@@H](CC=C)Cc1ccc(F)cc1)Cc1c[nH]c2ccccc12 | n | n | n | x | n | 19.6 | n | n
COc1ccccc1N(C)S(=O)(=O)c1ccc(C(=O)Nc2ncc(C)s2)cc1 | n | n | n | x | n | n | x | x

Bioassay records from PubChem BioAssay.
